Activity calls are given as the source filed them.
Legend:
[1] = biological target: T1, Glycogen synthase kinase-3 beta (Homo sapiens, UniProt P49841); experiment: Inhibition of GSK3beta (unknown origin) at 10 uM using GS-2 peptide substrate incubated for 30 mins by kinase-Glo luminescent assay
How it was run: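 Human recombinant GSK-3β, 20 ng, in 50 mM HEPES pH 7.5 with 1 mM EDTA, 1 mM EGTA and Mg acetate. Substrate prephosphorylated GS-2 peptide 25 µM with 1 µM ATP; DMSO ≤1%. Incubated 30 min at 30 °C, then Kinase-Glo luminescence read after 10 min. Activity scaled between no-inhibitor and full-inhibition reference controls.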
Target sequence in this assay (P49841 whole entry, looked up): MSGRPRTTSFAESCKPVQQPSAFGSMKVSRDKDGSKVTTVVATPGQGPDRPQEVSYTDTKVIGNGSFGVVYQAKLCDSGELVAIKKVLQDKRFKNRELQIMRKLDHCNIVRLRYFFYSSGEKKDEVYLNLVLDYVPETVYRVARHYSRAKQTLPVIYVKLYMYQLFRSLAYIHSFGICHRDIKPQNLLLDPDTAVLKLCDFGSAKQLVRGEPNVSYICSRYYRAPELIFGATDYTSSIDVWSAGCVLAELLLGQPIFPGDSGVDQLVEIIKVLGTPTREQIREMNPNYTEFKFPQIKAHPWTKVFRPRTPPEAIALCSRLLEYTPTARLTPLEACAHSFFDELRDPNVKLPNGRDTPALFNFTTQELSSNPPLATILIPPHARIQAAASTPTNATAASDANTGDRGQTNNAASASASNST

[2] = biological target: T1, Glycogen synthase kinase-3 beta; experiment: Inhibition of GSK3beta (unknown origin) using GS-2 peptide substrate incubated for 30 mins by kinase-Glo luminescent assay
How it was run: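 Human recombinant GSK-3β, 20 ng, in 50 mM HEPES pH 7.5 with 1 mM EDTA, 1 mM EGTA and Mg acetate. Incubated 30 min at 30 °C, then Kinase-Glo luminescence read after 10 min. Activity scaled between no-inhibitor and full-inhibition reference controls.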
Target sequence in this assay (P49841 whole entry): as the sequence (P49841 whole entry, looked up) above

[3] = biological target: T1, Glycogen synthase kinase-3 beta; experiment: Inhibition of GSK3beta (unknown origin) pre-incubated for 30 mins followed by ULight-GS (Ser641/pSer657) peptide substrate addition and measured after 1 hr by TR-FRET assay
Target sequence in this assay (P49841 whole entry): as the sequence (P49841 whole entry, looked up) above

[4] = biological target: T1, Glycogen synthase kinase-3 beta; experiment: Reversible inhibition of GSK3beta (unknown origin) pre-incubated for 30 mins followed by 100 fold dilution into buffer containing ULight-GS (Ser641/pSer657) peptide substrate and cofactors by TR-FRET assay based jump-dilution assay
Target sequence in this assay (P49841 whole entry, looked up): as above

[5] = biological target: T1, Glycogen synthase kinase-3 beta; experiment: Competitive inhibition of GSK3beta (unknown origin) at 10 uM using fixed level of GS-2 peptide substrate and varying ATP levels incubated for 30 mins by kinase-Glo luminescent assay
How it was run: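 Human recombinant GSK-3β, 20 ng per reaction, in HEPES pH 7.5 buffer with EDTA, EGTA and Mg acetate. GS-2 prephosphorylated peptide held at 25 µM; ATP varied from 1 to 50 µM along with inhibitor level. 30 min at 30 °C, then Kinase-Glo luminescence read after 10 min. Lineweaver–Burk double-reciprocal analysis; means of two experiments, each run in triplicate.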
Target sequence in this assay (P49841 whole entry, looked up): as above

[6] = Permeability in pH 7.4 PBS incubated for 2.5 hrs by PAMPA-BBB assay; assay type: ADME; details: read-out: permeability
How it was run: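 PAMPA-BBB: donor filter coated with porcine brain lipid in dodecane (20 mg/mL). Compounds in PBS pH 7.4/EtOH 70:30, acceptor filled with the same. Sandwich incubated 2.5 h at 25 °C, then donor and acceptor concentrations measured by UV at 3–5 wavelengths, 3 wells, two runs. Ten reference drugs included for validation.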

[7] = tested on: Cerebellar granule neurone; experiment: Neurotoxicity in rat primary cerebellar granule neurons assessed as reduction in cell viability at 50 uM incubated for 24 hrs by MTT assay; assay type: toxicity
How it was run: (§1)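 Cerebellar granule neurons from 7-day-old rat pups, plated on poly-L-lysine at 3 × 10^5 cells/well in BME with FBS and 25 mM KCl. Cytosine arabinoside 10 µM added at 16 h. At 7 days in vitro, switched to serum-free BME with 25 mM KCl and treated 24 h at 0, 5, 25 or 50 µM. MTT 0.1 mg/mL for 20 min at 37 °C, A570. Mean ± SE of ≥3 experiments in triplicate, as % of control.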

[8] = tested on: Cerebellar granule neurone; experiment: Neurotoxicity in rat primary cerebellar granule neurons assessed as reduction in cell viability at 5 to 25 uM incubated for 24 hrs by MTT assay; assay type: toxicity; how it was run: as §1
[9] = Hepatotoxicity in human HepG2 cells assessed as reduction in cell viability at 5 to 50 uM incubated for 24 hrs by MTT assay; assay type: toxicity, cell-based; details: hepg2, 24 h
How it was run: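 HepG2 cells grown in DMEM with 10% FBS at 37 °C, 5% CO2, seeded at 0.5 × 10^5 cells/well and left 24 h. Exposed in serum-free DMEM for 24 h (concentrations listed as 0, 10, 25, 50 µM; elsewhere 0, 5, 25, 50 µM). MTT 0.1 mg/mL for 10 min at 37 °C in the dark. Formazan dissolved in Tris/Triton X-100, A570. Mean ± SE of ≥3 experiments in triplicate; reported as % of control.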

[10] = Inhibition of AcPHF6 peptide aggregation in pH 7.4 phosphate buffer at 10 uM by atomic force microscopy
How it was run: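 AcPHF6 500 µM in water diluted to 50 µM in 50 mM phosphate pH 7.4, ±10 µM compound, no ThT. Incubated 80 min at 25 °C with 10 s shaking at 400 rpm each minute. Ultrafiltered (30 kDa cut-off), buffer exchanged to water, and the retained high-MW fraction adsorbed on mica. Imaged by PeakForce tapping-mode AFM.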

[11] = Inhibition of tau K18 fragment peptide aggregation assessed as induction of delay in […] self aggregation at 1 to 10 uM measured every 15 mins by ThT fluorescence assay based RT-QuIC analysis
How it was run: (§2)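 Tau K18 21 µM with heparin 0.015 mg/mL, 0.1 mM DTT and 10 µM ThT in PBS, with compound at 1, 5 or 10 µM or 1% DMSO; triplicate. Cycled 1 min shaking at 300 rpm and 14 min rest at 37 °C. ThT read every 15 min (ex 450, em 480 nm). Inhibition from mean plateau fluorescence.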

[12] = Inhibition of tau K18 fragment peptide aggregation assessed as reduction in […] self aggregation at 1 to 10 uM measured every 15 mins by ThT fluorescence assay based RT-QuIC analysis; how it was run: as §2
[13] = biological target: Microtubule-associated protein tau (Homo sapiens) (UniProt P10636); experiment: Inhibition of heparin-induced full-length 2N4R tau self aggregation (unknown origin) assessed as induction of delay in aggregation at 10 uM by ThT fluorescence assay based RT-QuIC analysis
Chain of Microtubule-associated protein tau (Homo sapiens) (P10636 whole entry): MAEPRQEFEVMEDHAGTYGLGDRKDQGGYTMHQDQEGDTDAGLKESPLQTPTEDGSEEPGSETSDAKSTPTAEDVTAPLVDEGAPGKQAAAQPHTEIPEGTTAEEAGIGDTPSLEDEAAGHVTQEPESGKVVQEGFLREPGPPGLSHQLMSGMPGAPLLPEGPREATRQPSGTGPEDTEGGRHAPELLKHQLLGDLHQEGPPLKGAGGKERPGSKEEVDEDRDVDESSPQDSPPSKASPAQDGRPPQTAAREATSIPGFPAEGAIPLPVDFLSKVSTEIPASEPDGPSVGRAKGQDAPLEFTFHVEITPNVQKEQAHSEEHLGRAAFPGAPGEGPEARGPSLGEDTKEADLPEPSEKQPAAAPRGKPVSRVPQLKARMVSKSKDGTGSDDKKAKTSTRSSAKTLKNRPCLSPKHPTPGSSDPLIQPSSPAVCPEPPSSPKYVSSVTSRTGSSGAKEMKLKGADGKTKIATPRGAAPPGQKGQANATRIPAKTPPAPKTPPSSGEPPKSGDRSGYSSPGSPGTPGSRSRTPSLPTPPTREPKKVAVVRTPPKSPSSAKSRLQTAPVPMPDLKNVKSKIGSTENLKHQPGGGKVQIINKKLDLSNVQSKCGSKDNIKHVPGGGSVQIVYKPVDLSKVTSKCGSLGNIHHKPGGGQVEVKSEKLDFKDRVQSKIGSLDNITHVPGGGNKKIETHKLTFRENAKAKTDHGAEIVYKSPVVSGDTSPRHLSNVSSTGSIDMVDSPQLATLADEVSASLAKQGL
How it was run: (§3)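 Full-length 2N4R tau 20 µM with heparin 0.02 mg/mL, 0.5 mM DTT and 10 µM ThT in PBS, ±10 µM compound; 1% DMSO control. Cycled 1 min shaking at 600 rpm and 1 min rest at 42 °C. ThT read every 2 min (ex 450, em 480 nm).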

[14] = biological target: Microtubule-associated protein tau (Homo sapiens) (UniProt P10636); experiment: Inhibition of heparin-induced full-length 2N4R tau self aggregation (unknown origin) assessed as reduction in formed aggregates level at 10 uM by ThT fluorescence assay based RT-QuIC analysis; how it was run: as §3
[15] = biological target: T1, Glycogen synthase kinase-3 beta; experiment: Inhibition of okadaic acid-induced GSK-3beta-mediated tau hyperphosphorylation in human SH-SY5Y cells assessed as increase in cell viability pre-incubated for 1 hr before okadaic acid stimulation for 24 hrs by MTT assay; assay type: cell-based
How it was run: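 SH-SY5Y cells grown in DMEM with 10% FBS, seeded at 60000 per well and used 48 h later. Compound given 1 h before 30nM okadaic acid, then 24 h incubation. Viability by MTT, 0.5mg/mL for at least 4 h, formazan dissolved in DMSO, absorbance at 595 nm. Expressed relative to control (=100); n=6 from three independent experiments.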
Target sequence in this assay (P49841 whole entry, looked up): as the sequence (P49841 whole entry, looked up) above

[16] = biological target: T1, Glycogen synthase kinase-3 beta; experiment: Inhibition of GSK3beta (unknown origin) at 10 uM
How it was run: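 Human recombinant GSK-3β (20 ng) with 25 µM GS-2 prephosphorylated peptide and 1 µM ATP in 50 mM HEPES pH 7.5, 1 mM EDTA, 1 mM EGTA, Mg acetate. DMSO at most 1%. 30 min at 30 °C; reaction stopped with Kinase-Glo, luminescence read after 10 min. Activity scaled between no inhibitor and full inhibition by a reference inhibitor.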
Target sequence in this assay (P49841 whole entry, looked up): as above

[17] = biological target: Casein kinase I isoform delta (Homo sapiens) (UniProt P48730); experiment: Inhibition of human recombinant CK1delta at 10 uM incubated for 60 mins by Kinase-Glo assay
Chain of Casein kinase I isoform delta (Homo sapiens) (P48730 whole entry, looked up, canonical isoform): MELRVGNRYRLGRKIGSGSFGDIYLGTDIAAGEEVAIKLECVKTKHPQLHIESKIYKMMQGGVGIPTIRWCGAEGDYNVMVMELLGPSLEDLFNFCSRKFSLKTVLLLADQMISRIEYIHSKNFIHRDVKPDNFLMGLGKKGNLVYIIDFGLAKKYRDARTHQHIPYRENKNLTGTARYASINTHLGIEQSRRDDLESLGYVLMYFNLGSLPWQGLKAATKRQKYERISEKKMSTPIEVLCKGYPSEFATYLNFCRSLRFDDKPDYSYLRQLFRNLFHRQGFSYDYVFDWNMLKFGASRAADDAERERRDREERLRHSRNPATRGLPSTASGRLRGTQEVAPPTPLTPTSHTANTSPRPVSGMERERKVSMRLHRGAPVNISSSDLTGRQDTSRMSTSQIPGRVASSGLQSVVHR
How it was run: (§4)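 Human recombinant CK1δ or CK1ε, 16 ng, in 50 mM HEPES pH 7.5 with 10 mM MgCl2, 1 mM EGTA and Brij-35. Substrate 0.1% casein with 4 µM ATP; compound diluted to 10 µM before addition, DMSO ≤1%. Incubated 60 min at 30 °C, then Kinase-Glo luminescence read. Inhibition relative to no-inhibitor activity; mean of two experiments.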

[18] = biological target: Casein kinase I isoform epsilon (Homo sapiens) (UniProt P49674); experiment: Inhibition of human recombinant CK1epsilon at 10 uM incubated for 60 mins by Kinase-Glo assay; how it was run: as §4
Chain of Casein kinase I isoform epsilon (Homo sapiens) (P49674 whole entry, looked up, canonical isoform): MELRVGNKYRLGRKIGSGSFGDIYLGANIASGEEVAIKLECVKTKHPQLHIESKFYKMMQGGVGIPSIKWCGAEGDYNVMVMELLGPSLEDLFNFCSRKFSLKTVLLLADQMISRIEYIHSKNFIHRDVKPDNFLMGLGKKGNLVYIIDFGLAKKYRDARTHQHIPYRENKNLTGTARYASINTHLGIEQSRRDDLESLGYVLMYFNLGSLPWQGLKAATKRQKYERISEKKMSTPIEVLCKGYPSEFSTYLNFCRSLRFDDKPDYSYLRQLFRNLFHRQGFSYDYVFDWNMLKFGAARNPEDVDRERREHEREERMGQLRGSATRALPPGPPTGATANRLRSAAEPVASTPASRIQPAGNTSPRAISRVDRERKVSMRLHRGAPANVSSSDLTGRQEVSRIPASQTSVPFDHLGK

[19] = biological target: CDC7/DBF4 (Cell division cycle 7-related protein kinase/Activator of S phase kinase) (Homo sapiens) (UniProt Q9UBU7+O00311); experiment: Inhibition of CDC7/Dbf4 (unknown origin) at 10 uM incubated for 60 mins by Kinase-Glo assay; assay type: protein-complex assay; details: in the assay text read “ADP-Glo assay” for “Kinase-Glo assay”
Chain of CDC7/DBF4 (Cell division cycle 7-related protein kinase/Activator of S phase kinase) (Homo sapiens) (O00311 whole entry, looked up): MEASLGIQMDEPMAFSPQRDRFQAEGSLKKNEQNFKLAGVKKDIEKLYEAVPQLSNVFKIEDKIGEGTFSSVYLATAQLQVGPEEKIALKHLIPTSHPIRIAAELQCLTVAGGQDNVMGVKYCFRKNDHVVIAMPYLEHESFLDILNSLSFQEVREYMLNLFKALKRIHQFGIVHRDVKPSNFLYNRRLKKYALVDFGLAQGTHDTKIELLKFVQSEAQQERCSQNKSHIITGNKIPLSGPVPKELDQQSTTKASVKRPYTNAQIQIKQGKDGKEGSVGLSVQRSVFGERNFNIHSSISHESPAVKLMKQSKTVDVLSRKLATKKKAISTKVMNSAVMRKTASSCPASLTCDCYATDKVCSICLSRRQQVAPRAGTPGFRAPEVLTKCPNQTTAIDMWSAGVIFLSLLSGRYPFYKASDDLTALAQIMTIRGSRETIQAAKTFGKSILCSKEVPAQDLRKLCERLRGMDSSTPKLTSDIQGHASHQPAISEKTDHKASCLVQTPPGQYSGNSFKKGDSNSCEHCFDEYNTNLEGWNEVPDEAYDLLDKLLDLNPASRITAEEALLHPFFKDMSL
Chain of CDC7/DBF4 (Cell division cycle 7-related protein kinase/Activator of S phase kinase) (Homo sapiens) (Q9UBU7 whole entry, looked up): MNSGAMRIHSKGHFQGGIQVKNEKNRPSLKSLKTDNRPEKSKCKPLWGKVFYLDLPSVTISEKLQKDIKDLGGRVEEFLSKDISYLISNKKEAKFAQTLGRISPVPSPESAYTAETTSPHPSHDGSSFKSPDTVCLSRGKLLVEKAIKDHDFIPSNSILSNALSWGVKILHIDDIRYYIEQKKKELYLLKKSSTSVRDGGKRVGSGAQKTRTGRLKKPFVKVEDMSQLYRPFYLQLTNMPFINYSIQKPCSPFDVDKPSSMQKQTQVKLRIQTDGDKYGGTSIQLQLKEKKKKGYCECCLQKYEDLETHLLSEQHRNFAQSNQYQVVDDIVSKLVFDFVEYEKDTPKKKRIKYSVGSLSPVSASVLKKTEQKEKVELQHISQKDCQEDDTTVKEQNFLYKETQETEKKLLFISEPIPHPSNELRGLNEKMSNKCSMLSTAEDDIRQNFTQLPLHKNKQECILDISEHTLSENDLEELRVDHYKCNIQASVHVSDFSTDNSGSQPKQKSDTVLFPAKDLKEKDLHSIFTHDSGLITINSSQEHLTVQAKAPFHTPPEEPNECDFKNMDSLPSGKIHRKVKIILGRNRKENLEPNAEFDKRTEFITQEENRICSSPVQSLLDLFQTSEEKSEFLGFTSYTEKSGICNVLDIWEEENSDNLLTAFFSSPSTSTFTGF
How it was run: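 CDC7/DBF4 enzyme, 25 ng/well, with 10 µM ATP (final) and PDKtide substrate. Incubated 60 min at room temperature. ADP-Glo reagent added for 40 min, then detection reagent for 30 min, and luminescence read. Inhibition calculated relative to the no-inhibitor maximum.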

[20] = Inhibition of AcPHF6 peptide aggregation in pH 7.4 phosphate buffer at 20 uM by CD Spectroscopy

inhibition [1]: > 50% | IC50 [2]: 0.89 µM | IC50 [3]: 5.5 µM | inhibition [4]: Active | inhibition [5]: Active | Papp at 2.5 h [6]: > 3.07 ×10⁻⁶ cm/s | inhibition [10]: Active | inhibition [11]: Active | inhibition [12]: 35% | inhibition [13]: inactive | inhibition [14]: 30% | inhibition [16]: 100% | inhibition [17]: inactive | inhibition [18]: inactive | inhibition [19]: inactive | inhibition [20]: Active
SMILES: COc1ccc2c(c1)c(/C=C1\SC(=O)NC1=O)cn2C
Activity [7]: Toxic | Activity [8]: Non-Toxic | Activity [9]: Non-Toxic | inhibition [15]: Active

— ChEMBL document CHEMBL4145680, “Tau-Centric Multitarget Approach for Alzheimer's Disease: Development of First-in-Class Dual Glycogen Synthase Kinase 3β and Tau-Aggregation Inhibitors” (J Med Chem, 2018)
